# This is a sample that favours compounds with a hit; in the whole collection about 3.4% have one here.
# CHT allo act: CHT positive allosteric modulators, primary screen, cell-based, membrane potential dye, choline EC20. High affinity choline transporter 1 (Homo sapiens), Q9GZV3. CHT-expressing cells; hits give high values; LV-AA mutant CHT in HEK293 cells. B-score at 10 µM. 0.49% of 310,000 active;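 active = initial fluorescence not abnormally high and integrated response B-score, plate-corrected, over 3 SD above library mean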
# VIM-2 inhibitor: VIM-2 metallo-beta-lactamase inhibitors, primary screen, biochemical, epi-absorbance readout, Pseudomonas aeruginosa enzyme; purified VIM-2, nitrocefin hydrolysis, epi-absorbance fluorescence; inhibition, % at 5.6 µM; 0.89% of 290,000 active; AID 1527, 2009;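 active = inhibition above the mean of all tested compounds plus 3 SD, cutoff set per screening run, cut at about 7.5% in these data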;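 also: red hydrolysis product quenches plate fluorescence so inhibitors raise well fluorescence; 0% = enzyme with DMSO and 100% = DMSO without enzyme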
# CHT block: inhibitors of human choline transporter CHT; High affinity choline transporter 1 (Homo sapiens), Q9GZV3; CHT-expressing cells, membrane potential dye, choline response; hits give low values; B-score at 10 µM; 0.86% of 310,000 active; AID 488975, 2010;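 active = B-score over 3 SD under the library average, and starting fluorescence ratio not unusually high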;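 also: choline stimulus applied at its EC90 after an EC20 pre-addition; B-score computed on integrated fluorescence ratio after choline addition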
# ANO1 block: TMEM16A chloride channel inhibitors, primary screen, cell-based, HTS; Anoctamin-1 (Mus musculus), Q8BHY3; HEK293 TMEM16A/YFP iodide influx fluorescence, ionomycin; normalized B-score (activity score, 25-100; higher = stronger inhibition) at 10 µM; 1.2% of 310,000 active; AID 588511, 2011;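 active = ratio plate-corrected score three or more library SD toward inhibition, starting fluorescence score within five deviations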;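 also: score derived from kinetic fluorescence span divided by baseline fluorescence per well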
# IMP-1 inh: IMP-1 metallo-beta-lactamase inhibitors, primary screen, biochemical, epi-absorbance readout, Pseudomonas aeruginosa enzyme | inhibition, % at 5.6 µM | metallo-beta-lactamase IMP-1 (Pseudomonas aeruginosa) | AID 1556, 2009 | 0.45% of 290,000 active | purified IMP-1, nitrocefin hydrolysis, epi-absorbance fluorescence;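 active = inhibition above the mean plus 3 SD of all compounds in the same screening run, cut at about 4.5% in these data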;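 also: 0% = IMP-1 with DMSO and 100% = DMSO wells lacking enzyme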
#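 Assay system: purified recombinant IMP-1 beta-lactamase. Input: IMP-1 0.2 nM before substrate addition. Buffer or medium: Zinc- and detergent-supplemented HEPES buffer, pH 7.1. Schedule: 25 °C, 15 min preincubation, 25 min reaction. Signal: Epi-absorbance fluorescence, 480 nm excitation, 530 nm emission. Evaluation: percent inhibition from optical density relative to buffer-blank wells.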
# TMEM16A act: TMEM16A chloride channel activators or potentiators, primary screen, cell-based, HTS; Anoctamin-1 (Mus musculus), Q8BHY3; B-score at 10 µM; 0.3% of 340,000 active; HEK293 TMEM16A/YFP-H148Q/I152L, iodide quench fluorescence; hits give low values;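 active = fluorescence-ratio B-score plate-corrected deviation score at least 3 library SD below zero, with starting fluorescence score within 5 deviations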;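 also: channel opened by trigger with iodide after compound preincubation; score built on the fluorescence ratio of max minus min over baseline; more negative score means more quench and so TMEM16A activation or potentiation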
# VIM-2 inh confirm: P. aeruginosa VIM-2 enzyme inhibition – biochemical, epi-absorbance, HTS, confirmation | shares compounds with IMP-1 inh | purified VIM-2 enzyme, nitrocefin absorbance | inhibition, % at 5.6 µM | 73% of 200 active | AID 1860, 2009; in the data active = inhibition above about 8%;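 also: 0% = enzyme with vehicle and 100% = no enzyme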
# TEM-1 counter: Serine beta-lactamase TEM-1 inhibition, biochemical epi-absorbance counter-screen for IMP-1/VIM-2 inhibitor program; shares compounds with IMP-1 inh; TEM-1 beta-lactamase, nitrocefin absorbance inhibition; inhibition, % at 5.6 µM; 50% of 200 active; AID 2184, 2009; in the data active = inhibition above about 0.66%
# Target sequence (P62593 whole entry, looked up): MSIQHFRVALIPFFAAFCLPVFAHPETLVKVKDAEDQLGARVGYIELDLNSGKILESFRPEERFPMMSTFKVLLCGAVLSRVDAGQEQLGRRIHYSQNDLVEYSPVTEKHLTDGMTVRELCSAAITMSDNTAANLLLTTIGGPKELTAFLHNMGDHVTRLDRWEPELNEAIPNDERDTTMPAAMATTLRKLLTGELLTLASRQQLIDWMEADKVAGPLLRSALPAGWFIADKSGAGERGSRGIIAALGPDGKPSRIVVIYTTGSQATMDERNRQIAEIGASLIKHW
# IMP-1 confirm: IMP-1 metallo-beta-lactamase inhibitors, confirmation, biochemical, epi-absorbance, hits shared with VIM-2 screen | shares compounds with IMP-1 inh | purified IMP-1 enzyme, absorbance substrate hydrolysis | inhibition, % at 5.6 µM | 60% of 200 active; in the data active = inhibition above about 4.9%;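 also: 0% = enzyme with vehicle and 100% = vehicle without enzyme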
# The depositor's hits bear a star; i = inactive; . = no result given.
SMILES,CHT allo act,VIM-2 inhibitor,CHT block,ANO1 block,IMP-1 inh,TMEM16A act,VIM-2 inh confirm,TEM-1 counter,IMP-1 confirm
COc1ccccc1CC(=O)Nc1cccc2c1CCCC2,i,-2,i,i,-2,i,.,.,.
COc1ccc(C2=NS(=O)(=O)N(C)C(C(=O)N3CCC(C)CC3)=C2)cc1,i,-2,i,i,-6,i,.,.,.
O=C1C2C(c3ccccc3)C=CC(c3ccccc3)C2C(=O)N1c1ccccn1 (stereo unspecified),i,26*,i,i,75*,i,12*,-5,37*
Cc1ccc(-c2nc(NCCCO)c3ccccc3n2)cc1,i,1,i,i,0,i,.,.,.
O=C(CC1OC(=O)c2ccccc21)Nc1cccc(S(=O)(=O)N2CCCCCC2)c1 (stereo unspecified),i,-1,i,i,-1,i,.,.,.
CCn1c(=S)sc2c(=O)n(CC(=O)Nc3ccccc3C(F)(F)F)c(C)nc21,i,21*,i,i,41*,i,19*,0,24*
CCN(CC)c1ccc2cc(-c3nc4ccccc4[nH]3)c(=O)oc2c1,i,13*,i,i,18*,i,61*,105*,59*
O=C(Nc1ccc2c(c1)OCO2)C1CCN(Cc2cc3c(cc2O)OCO3)CC1,i,-2,i,i,-6,i,.,.,.
CCC(C)Nc1nc(Cl)nc(N(C#N)CN2C(=O)c3ccccc3S2(=O)=O)n1 (stereo unspecified),i,13*,i,i,18*,i,0,-5,-1
CN1CCN(C2=CC3=CC(=C(C#N)C#N)CCC3CC2)CC1 (stereo unspecified),.,58*,.,.,67*,-41*,62*,66*,63*
Cn1cc(/C=C/c2cc[n+](C)cc2)c2cc(F)ccc21,i,11*,i,i,5.7*,i,14*,4.7*,7.5*
Cc1cccc(/C=N/NC(=O)CC(=O)NCCc2ccccc2)c1,i,.,i,i,.,i,.,.,.
NC(=O)c1ccc(NC(=O)CCc2nc3ccccc3s2)cc1,i,-1,i,i,-1,i,.,.,.
COc1ccc2c(Cl)c(C(=O)NCCCn3ccnc3)sc2c1Cl,i,26*,i,i,35*,i,45*,-4,57*
COc1ccc(C(=O)NCc2ccccc2CN2CCCC2)cc1S(=O)(=O)N1CCOCC1,.,.,.,.,.,i,.,.,.
Cn1cc(/C=C/c2cc[n+](C)cc2)c2cc(Cl)ccc21,i,13*,i,i,5.8*,i,22*,2.8*,4
COc1ccc(Cl)cc1C(=O)Nc1cccc(-c2ccc3nncn3n2)c1,i,26*,i,i,23*,i,34*,3.0*,11*
CN(C)c1ccc(/C=C(\C#N)C(=O)c2ccccc2)cc1,i,5,i,i,6.2*,i,13*,13*,11*
COc1ccc(Nc2c3c(nc4ccccc24)CCC3)cc1,i,6,i,i,-3,i,.,.,.
O=C(CCN1C(=O)/C(=C/c2ccc(Cl)cc2)SC1=S)NCCCn1ccnc1,i,18*,i,i,18*,i,28*,1.2*,32*
CCN(C(=O)CSc1n[nH]c(N)n1)C1CCCCC1,.,.,.,.,.,i,.,.,.
CCN(CC)c1ccc2cc(-c3nnc(-c4ccccc4)o3)c(=O)oc2c1,i,8.4*,i,i,8.3*,i,33*,43*,26*
CCOc1ccc(N2CC(C(=O)NNC(=O)c3ccc(Br)cc3)CC2=O)cc1 (stereo unspecified),i,.,i,i,.,i,.,.,.
CCOC(=O)C1CCN(Cc2c(O)ccc3ccccc23)CC1,i,-3,i,i,-2,i,.,.,.
Cc1ccc2cc3c(nc2c1)OCC3,i,-2,i,i,-3,i,.,.,.
SMILES,CHT allo act,VIM-2 inhibitor,CHT block,ANO1 block,IMP-1 inh,TMEM16A act,VIM-2 inh confirm,TEM-1 counter,IMP-1 confirm
NC(=S)c1cc2ccc(O)cc2oc1=O,.,8,.,.,4.5*,i,3,-8,-3
N#CC(C#N)=C1C=C2C=C(N3CCCCCC3)CCC2CC1 (stereo unspecified),.,38*,.,.,38*,i,64*,92*,58*
COc1cc(OC)c(-c2c3cc(O)c(=O)cc-3oc3cc(O)c(O)cc23)cc1OC,i,16*,i,i,7.0*,i,49*,75*,46*
COc1ccc(CCNC(=O)c2ccc(N3CCCC3=O)cc2)cc1,i,-1,i,i,-2,i,.,.,.
COc1ccc(OC)c2c1C(=O)c1ccccc1C2=O,i,7,i,i,-1,.,.,.,.
O=C(NCC(c1cccnc1)N1CCOCC1)c1cccc(Cl)c1 (stereo unspecified),i,-1,i,i,-1,i,.,.,.
Cc1ccc(N=Cc2sc(O)c3ccccc23)cc1,i,8.4*,i,i,24*,i,14*,-2,1
CCOc1cc2c(cc1/C=C/c1noc(C)c1[N+](=O)[O-])OC(C)C2 (stereo unspecified),i,17*,i,i,13*,i,20*,30*,18*
COc1c(O)cc2oc(-c3ccc(O)cc3)cc(=O)c2c1O,i,.,i,i,.,i,.,.,.
COc1ccccc1-c1csc(-n2ncc(C#N)c2N)n1,i,17*,i,i,22*,i,10*,-2,12*
NNS(=O)(=O)c1ccc(N2CCCC2=O)c([N+](=O)[O-])c1,i,-1,i,i,-3,i,.,.,.
